Source: PubChem BioAssay (several laboratories)
Pemphigus Ab inh: blocks pemphigus antibody binding to human desmoglein-3 | 310,000 tested, 0.48% active | P32926 | DSG3-coupled beads, scFv-anti-DSG3-GFP binding, flow cytometry; stronger effect = lower value | AID 588358 | binding (percent of control), % at 10 µM;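 active = binding more than 3 SD below its plate's average and above zero; inconclusive = below that plate limit but binding exactly zero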;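 note: hits lower antibody fragment binding to DSG3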
JMJD2C inh: inhibitors of human GASC-1 (JMJD2C) demethylase; Q9H3R0; 330,000 tested, 0.069% active; GST-JMJD2C(1-420) H3K9me3 demethylation, DELFIA europium; inhibition, % at 2.35 µM;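 active = more than half of a compound's replicate wells show inhibition beyond 50%, single wells judged on their own value; inconclusive = some, but no more than half, of replicates pass 50% inhibition; inactive = no replicate passes 50% inhibition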;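 note: signal counts dimethyl H3K9 product captured on neutravidin plate; 0% = median of DMSO wells and 100% = 0.3 times that DMSO median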
Arr AP2 block: human beta-arrestin and AP2 interaction inhibition; inhibition, % at 10 µM; FITC-arrestin peptide / GST-AP2 beads, flow cytometry; AP2 beta2 appendage carries R879A mutation; 340,000 tested, 0.31% active;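 active = inhibition above a set limit, near 3 SD of compounds lacking own fluorescence, cut at about 54% in these data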;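 note: plate controls were DMSO wells for no effect and 5 µM unlabelled arrestin peptide for full effect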
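Measured by: flow cytometry, FL1 (488/535 nm); Material: AP2 appendage R879A on GSH beads; Evaluation: percent response; Timing: pre-incubation 12 min, peptide binding 1 h, room temperature; Also added: 50 nM FITC-arrestin peptide; Medium: PBS with 0.05% Tween 20 and 0.1% BSA.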
LANA-H2A inh: blocks KSHV LANA binding to histone H2A/H2B; AID 2629; cell-free LANA-H2A/H2B peptide, fluorescence polarization; 320,000 tested, 0.6% active; inhibition, % (no concentration beside the values); Q9QR71; in the data active = inhibition mostly above about 10%, no sharp cut-off; inactive = mostly below about 6.7%
HDAC3 inh: blocks human histone deacetylase 3 | O15379 | 320,000 tested, 0.15% active | recombinant HDAC3, fluorogenic peptide/trypsin coupled, fluorescence | inhibition, % at 8.3 µM; in the data active = inhibition above about 26%, passing the limit was not always enough; inconclusive = no clear call, values can overlap the other calls
Target sequence (O15379 whole entry, looked up): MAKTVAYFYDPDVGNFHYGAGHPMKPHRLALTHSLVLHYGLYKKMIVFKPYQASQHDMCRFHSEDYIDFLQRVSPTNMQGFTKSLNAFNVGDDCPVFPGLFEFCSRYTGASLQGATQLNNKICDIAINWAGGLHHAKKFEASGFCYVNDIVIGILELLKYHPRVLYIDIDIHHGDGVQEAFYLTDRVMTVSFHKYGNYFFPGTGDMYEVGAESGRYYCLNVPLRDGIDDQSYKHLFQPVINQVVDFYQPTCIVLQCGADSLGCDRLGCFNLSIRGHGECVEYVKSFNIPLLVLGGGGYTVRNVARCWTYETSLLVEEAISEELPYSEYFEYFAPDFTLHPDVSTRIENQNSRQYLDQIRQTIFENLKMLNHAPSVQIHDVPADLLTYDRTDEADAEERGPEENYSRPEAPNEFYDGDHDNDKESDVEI
T cell HTS: modulates CD8 T cell binding to vesicles; 2C CD8+ T cell-vesicle binding, flow cytometry; stronger effect = lower value; response (vesicle binding), % at 7 µM; 330,000 tested, 0.068% active;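 active = response, share of CD8 T cells binding vesicles, and their 90th percentile fluorescence all below set limits, cut at about 80% in these data, passing the limit was not always enough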;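 note: values below 100% mean blocked vesicle binding to the CD8+ T cells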
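Read-out – percent CD8+ FL2 mean versus row control · System – murine 2C transgenic CD8+ T lymphocytes · Times – 1.5 h cell–vesicle binding at 37 °C, then 20 min icy labelling · Control set – naked vesicles low, QL9 vesicles with vehicle high · Detection – cytometric PE anti-B7-1 and Alexa647 anti-CD8 signals after 1% paraformaldehyde fixation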
The depositor's hits bear a star; ? = inconclusive; . = no result shown; + = active, no number; ! = not active in a repeat. Only some compounds are listed: those with a hit (about 1.6% of all), similar ones and a draw of the others.

SMILES | Pemphigus Ab inh | JMJD2C inh | Arr AP2 block | LANA-H2A inh | HDAC3 inh | T cell HTS
C[C@H](CO)N1C[C@H](C)[C@@H](CN(C)C(=O)Oc2ccc3ccccc3c2)OCc2cn(nn2)CCCC1=O | 101.0 | . | . | . | . | .
CS(=O)(=O)c1ccc(C2=C(CNC(=O)c3nccs3)[C@H]3CC[C@@H](C2)N3Cc2ccco2)cc1 | 103.5 | . | . | . | . | .
Cc1ccc2c(c1Cl)NC(C(=O)O)C1CC(Sc3ccccc3[N+](=O)[O-])C(Cl)C21 (configuration not stated) | 40.5* | 9.8 | 5.0 | -6.3 | -2.9 | 479.5
NCCc1ccc(OCc2ccccc2)c(OCc2ccccc2)c1 | 113.8 | -8.5 | 15.2 | -7.3 | -0.9 | 273.3
O/N=C1\CCC2CN(C3CCCCC3)CC2C1 (configuration not stated) | 11.8* | 24.5 | -2.0 | -2.4 | 7.6 | 174.4
CC(C)Oc1cccc(NC(=O)c2cccn(Cc3ccc4c(c3)OC(F)(F)O4)c2=O)c1 | 114.4 | 6.8 | 9.7 | 0.3 | 34.2* | 319.7
CC(C(=O)c1c[nH]c2ccccc12)N1CCSCC1 (configuration not stated) | 113.6 | 23.9 | -1.3 | 22.9* | -4.5 | 269.7
CCOP(=S)(OCC)Oc1nc(Cl)c(Cl)cc1Cl | 101.8 | 15.0 | -10.8 | + | -5.9 | 313.2
CN1C2CCC1CC(=NO)C2 | 100.2 | 16.7 | 22.4 | -1.8 | -5.7 | 292.2
CN1C(=O)C(Cc2cccc3ccccc23)C(=O)N(C)C1=O | 96.8 | 4.3 | 5.1 | 0.0 | 0.8 | 361.2
Cc1ccccc1N1C(=O)/C(=C/c2ccco2)C(=O)NC1=S | . | 14.7 | . | 25.5* | 0.7 | 330.5
O=C(NC(=S)N1CC1)c1ccccc1 | 107.1 | . | . | . | . | .
CCOc1ccc(C(C)=O)cc1Cc1c(O)[nH]c(=S)[nH]c1=O | 122.2 | -3.7 | -3.0 | 0.5 | 7.0 | 163.9
c1coc(CN2Cc3ccccc3-n3nncc3C2)c1 | 100.8 | . | . | . | . | .
CC(C)CC(N(C)C)C1(c2ccc(Cl)cc2)CCC1 (configuration not stated) | 79.1*! | . | 9.6 | . | . | 250.2
COc1cc(CC2C(=O)N(C)C(=O)N(C)C2=O)ccc1OCc1ccccc1 | 101.3 | 52.5* | 4.1 | 2.0 | 3.5 | 185.9
CC(C(=O)c1c[nH]c2ccccc12)N1CCOCC1 (configuration not stated) | 113.7 | 4.0 | -4.8 | -0.2 | 0.7 | 403.1
CCOC(=O)C1=CC(=C2C(=O)N(CC)C(=S)N(CC)C2=O)c2ccccc2O1 | . | 52.6* | . | -3.2 | 8.0 | 119.0
CN1C(=O)C(Cc2ccc(OCc3ccccc3)cc2)C(=O)N(C)C1=O | 101.7 | 50.5* | -3.2 | 9.0 | -1.8 | 316.2
Cc1cccc(C2=NCC(=O)N(CC(=O)NCc3ccco3)c3sc4c(c32)CCCC4)c1 | 101.3 | 19.3 | -10.9 | -3.2 | 4.9 | 430.2
CC1(C)CC(=O)CC(C)(C)N1O | 104.0 | . | . | . | . | .
C=CC(=O)NCNC(=O)C=C | 106.7 | 7.3 | -2.5 | 10.4* | 2.4 | 244.4
COc1ccc(C2=NCC(=O)N(CC(=O)NCc3ccco3)c3sc4c(c32)CCCC4)cc1 | 76.1* | -18.6 | 9.3 | -3.6 | 10.1 | 326.9
Cc1cc(C(=O)OC(C)C(=O)Nc2ccccc2)c(C)n1C1CC1 (configuration not stated) | 98.1 | . | . | . | . | .
CN1CCN(c2ccc(C=O)cc2)CC1 | 64.0 | 59.1* | 7.7 | 0.9 | 6.2 | 161.5
SMILES | Pemphigus Ab inh | JMJD2C inh | Arr AP2 block | LANA-H2A inh | HDAC3 inh | T cell HTS
CCOc1ccc(N2C(=O)/C(=C/c3ccco3)C(=O)NC2=S)cc1 | 13.9* | -4.2 | 3.5 | 6.2 | 0.0 | 157.9
Cc1cccc(-n2c(O)c(/C=C3/C(c4ccccc4)=Nc4ccccc43)c(=O)[nH]c2=O)c1 | 84.2 | -5.0 | 3.1 | 85.6* | -1.9 | 107.6
Cc1ccccc1-n1c(O)c(/C=C2/C(c3ccccc3)=Nc3ccccc32)c(=O)[nH]c1=O | 99.3 | 13.7 | 9.6 | -0.6 | ? | 223.7
Cn1cccc1/C=C1/C(=O)NC(=S)N(Cc2ccc(F)cc2)C1=O | 70.4* | 4.7 | 11.2 | 7.2 | 2.3 | 290.6
O=C(Nc1cccc(C(F)(F)F)c1)c1cccn(Cc2ccc3c(c2)OC(F)(F)O3)c1=O | 110.3 | 5.1 | -6.2 | 4.1 | -1.5 | 303.0
COc1ccc(OC(=O)N(C)C[C@@H]2OCc3ccccc3-c3c(n(C)c4ccccc34)C(=O)N([C@H](C)CO)C[C@@H]2C)cc1 | 103.1 | . | . | . | . | .
Nc1ccc2nonc2c1[N+](=O)[O-] | 103.2 | -3.1 | -10.2 | 28.6* | 1.5 | 133.6
COP(=S)(OC)SCN1C(=O)c2ccccc2C1=O | 98.4 | 1.2 | 19.4 | 23.3* | . | 716.1
COc1ccc(C(SCC(NC(=O)OCc2ccccc2)C(=O)O)c2ccc(OC)cc2)cc1 (configuration not stated) | 107.4 | . | . | . | . | .
Nc1c(Br)cc([N+](=O)[O-])cc1[N+](=O)[O-] | 103.7 | 11.0 | -1.8 | 25.6* | -0.7 | 461.8
CC(C(=O)Nc1ccc(Br)cc1C(=O)c1ccccc1)N1CCCCC1 (configuration not stated) | 100.2 | -7.0 | 10.6 | -0.5 | -0.3 | 259.8
Cc1cc(C)c(C)c(C(O)(C(=O)O)c2ccccc2)c1 (configuration not stated) | 105.4 | . | . | . | . | .
O=[N+]([O-])c1ccc(N2CCCCCC2)c2nonc12 | 265.8 | 6.3 | 12.9 | -15.6 | -0.1 | .
CCN(CC)C(=O)c1ccc2c(c1)C1C(Cl)C(Sc3ccccc3[N+](=O)[O-])CC1C(C(=O)O)N2 (configuration not stated) | 87.4 | -0.5 | 42.6 | 4.3 | 6.4 | 421.8
C=C(C)[C@@]12OC3(c4ccccc4)O[C@@H]1C1[C@@H]4O[C@]4(CO)[C@@H](O)[C@]4(O)C(=O)C(C)=C[C@H]4[C@@]1(O3)[C@H](C)[C@H]2OC(=O)/C=C/C=C/c1ccccc1 (some centres not stated) | 96.3 | 30.1 | 10.8 | -2.9 | 11.6 | 651.5
O=C1NC(=O)C(C(CC(=O)c2ccccc2)c2ccccc2)C(=O)N1 (configuration not stated) | 128.8 | 53.1* | -5.5 | -0.5 | -5.9 | 193.2
Cc1cc(C)c(C(=O)N2CCC3(CC2)OCCO3)c(C)c1 | 110.8 | 2.3 | -5.7 | 28.2* | 10.5 | 230.7
Cc1cc(OCC(=O)NCc2ccncc2)c2c3c(c(=O)oc2c1)CCC3 | 94.6 | 33.5 | 16.1 | 16.2* | -5.7 | 215.8
O=C(CCN1CCCCC1)Nc1ccc(Br)cc1C(=O)c1ccccc1 | 93.6 | -13.8 | -18.3 | 18.9* | 0.4 | 234.0
O=C1OCCC1C(=O)c1ccccc1 (configuration not stated) | 104.0 | . | . | . | . | .
CCOP(=O)(Nc1ccc2c(c1)C(=NNC(N)=S)c1ccccc1-2)OCC | . | . | 7.9 | . | . | .
Cn1ncnc2c(=O)n(C)c(=O)nc1-2 | . | 81.0* | 1.2 | -0.3 | 4.3 | 240.2
CCCOc1ccc(C(C)=O)cc1Cc1c(O)[nH]c(=S)[nH]c1=O | 94.1 | -6.7 | 4.8 | 15.5* | -6.2 | 339.8
